# The M2OR odorant receptor database
# Target: T1, OR5AC2 (Homo sapiens) (UniProt Q9NZP5)
# T1 sequence (whole entry): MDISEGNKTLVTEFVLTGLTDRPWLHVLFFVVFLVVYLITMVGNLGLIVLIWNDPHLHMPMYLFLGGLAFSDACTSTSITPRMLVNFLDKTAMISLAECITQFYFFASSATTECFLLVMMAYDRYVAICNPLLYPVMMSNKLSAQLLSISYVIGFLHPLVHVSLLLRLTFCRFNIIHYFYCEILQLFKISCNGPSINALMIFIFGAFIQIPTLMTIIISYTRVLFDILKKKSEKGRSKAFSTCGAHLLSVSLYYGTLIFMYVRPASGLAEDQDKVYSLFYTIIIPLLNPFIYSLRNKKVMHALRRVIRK
# Conditions: stereoisomer not certain
# In short: (§1)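 Transient luciferase assays in mammalian cell lines were common, though methods varied by source. The values come from published papers and their supplementary material, with extra details from the original authors when needed. Responsive refers to a measured signal the original authors judged statistically different from baseline, and non-responsive (inactive) to the remainder.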
# 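Further: active if original authors judged signal statistically different from baseline.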
row,SMILES,odorant receptor agonist call
1,CCCCCCCCC(OC(C)=O)OC(C)=O,inactive
2,CCc1ccc(CC(C)(C)C=O)cc1,inactive
3,CCCCCC1C(=O)CCC1CC(=O)OC (stereo not drawn),inactive
4,OCc1ccccc1,inactive
5,CC(C)CCCC(C)(C)O,inactive
6,C=CCOC(=O)COCCC(C)C,inactive
7,CCC(=O)C=CC1C(C)=CCCC1(C)C (stereo not drawn),inactive
8,CCCCCC1COCCC1OC(C)=O (stereo not drawn),inactive
9,CC(C)=CCCC(C)=CCO,inactive
10,CC(=O)OCc1ccccc1,inactive
11,CC1=CCC2CC1C2(C)C (stereo not drawn),inactive
12,CCC=C(C)C(O)CCCCC (stereo not drawn),inactive

# Target: T2, OR5AN1 (Homo sapiens) (UniProt Q8NGI8)
# T2 sequence (whole entry): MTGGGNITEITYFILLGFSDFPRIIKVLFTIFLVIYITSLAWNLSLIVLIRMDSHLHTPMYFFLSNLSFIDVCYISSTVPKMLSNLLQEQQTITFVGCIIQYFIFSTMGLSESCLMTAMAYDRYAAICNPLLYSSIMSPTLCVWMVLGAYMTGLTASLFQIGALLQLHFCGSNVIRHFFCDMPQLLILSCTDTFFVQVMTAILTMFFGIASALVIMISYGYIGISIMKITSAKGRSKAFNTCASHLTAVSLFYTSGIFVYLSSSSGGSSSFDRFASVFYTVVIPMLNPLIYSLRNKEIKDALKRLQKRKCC
# Conditions: stereoisomer not certain
# In short: as §1
row,SMILES,odorant receptor agonist call
1,O=C1CCCCCCCCC1,inactive
2,O=C1CCCCCCC=CCCCCCCC1,active
3,CCCCCCCCCCCCCC(C)=O,inactive
4,O=C1CCCCCCCCCCCCCC1,active
5,CC1CC=CCCCCCCCCCC(=O)C1 (stereo not drawn),active
6,O=C1CCCCCCCCCC1,inactive
7,O=C1C=CCCCCCCCCCCCCO1,active
8,CCCCCCCC(=O)CCCCCCC,inactive
9,O=C1CCCCCC=CCCCCCCCCO1,active
10,CC1CCCCCCCCCCCC(=O)C1 (stereo not drawn),active
11,C1CCCCCCCCCCCCCC1,inactive
12,CCC(=O)OCC(C)(C)OC(C)C1CCCC(C)(C)C1 (stereo not drawn),inactive
13,CC1C(C)(C)C2=C(C(=O)CCC2)C1(C)C (stereo not drawn),inactive
14,OC1CCCCCCCCCCCCCC1,inactive
15,O=C1CCCC=CCCCCCCCCCC1,active
16,CC1CC=CCCCCCCCCC(=O)C1 (stereo not drawn),active
